Data published in ChEMBL document CHEMBL1130127, “Synthesis, photophysical properties, in vivo photosensitizing efficacy, and human serum albumin binding properties of some novel bacteriochlorins” (J Med Chem, 1997).
Activity calls are given as the source filed them. No cut-off for these calls is given here.

Columns and labels:
Mus musculus [1] = test: The compound was tested in vivo for photosensitizing efficacy in DBA/2 Mice transplanted with SMT/F tumors and the activity is expressed as % response (21-25 days) 3 hours post injection at 1 mg/kg concentration; No response; assay type: functional, organism-based; set-up: dose 1 mg/kg
Method in brief: (§1)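 Female DBA/2 HA-DD mice, 5-7 weeks old. A 1 mm SMT-F tumor piece from a donor was trocar-implanted subcutaneously in the axilla. At about 5 mm tumor diameter, sensitizer in 1% Tween 80/water was given iv; dose was based on extinction coefficient. At 3 or 24 h after injection, restrained mice had the tumor lit with 135 J/cm2 laser light at the in vivo long-wavelength maximum. Tumor response was followed to day 30; six mice/group.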

Mus musculus [2] = test: The compound was tested in vivo for photosensitizing efficacy in DBA/2 Mice transplanted with SMT/F tumors and the activity is expressed as % response (21-25 days) 3 hours post injection at 2.5 mg/kg concentration; assay type: functional; method in brief: as §1
Mus musculus [3] = test: The compound was tested in vivo for photosensitizing efficacy in DBA/2 Mice transplanted with SMT/F tumors and the activity is expressed as % response (1-5 days) 3 hours post injection at 2 1 mg/kg concentration; No response; assay type: functional, organism-based; set-up: dose 1 mg/kg; details: at 1 mg/kg; method in brief: as §1
Mus musculus [4] = test: The compound was tested in vivo for photosensitizing efficacy in DBA/2 Mice transplanted with SMT/F tumors and the activity is expressed as % response (1-5 days) 3 hours post injection at 2.5 mg/kg concentration; assay type: functional; method in brief: as §1
Mus musculus [5] = test: The compound was tested in vivo for photosensitizing efficacy in DBA/2 Mice transplanted with SMT/F tumors and the activity is expressed as % response (1-5 days) 3 hours post injection at 5.0 mg/kg concentration; assay type: functional; method in brief: as §1
Mus musculus [6] = test: The compound was tested in vivo for photosensitizing efficacy in DBA/2 Mice transplanted with SMT/F tumors and the activity is expressed as % response (11-15 days) 3 hours post injection at 1 mg/kg concentration; No response; assay type: functional, organism-based; set-up: dose 1 mg/kg; method in brief: as §1
Mus musculus [7] = test: The compound was tested in vivo for photosensitizing efficacy in DBA/2 Mice transplanted with SMT/F tumors and the activity is expressed as % response (11-15 days) 3 hours post injection at 2.5 mg/kg concentration; assay type: functional; method in brief: as §1
Mus musculus [8] = test: The compound was tested in vivo for photosensitizing efficacy in DBA/2 Mice transplanted with SMT/F tumors and the activity is expressed as % response (11-15 days) 3 hours post injection at 5.0 mg/kg concentration; assay type: functional; method in brief: as §1
Mus musculus [9] = test: The compound was tested in vivo for photosensitizing efficacy in DBA/2 Mice transplanted with SMT/F tumors and the activity is expressed as % response (16-20 days) 3 hours post injection at 1 mg/kg concentration; No response; assay type: functional, organism-based; set-up: dose 1 mg/kg; method in brief: as §1
Mus musculus [10] = test: The compound was tested in vivo for photosensitizing efficacy in DBA/2 Mice transplanted with SMT/F tumors and the activity is expressed as % response (16-20 days) 3 hours post injection at 2.5 mg/kg concentration; assay type: functional; method in brief: as §1
Mus musculus [11] = test: The compound was tested in vivo for photosensitizing efficacy in DBA/2 Mice transplanted with SMT/F tumors and the activity is expressed as % response (16-20 days) 3 hours post injection at 5.0 mg/kg concentration; assay type: functional; method in brief: as §1
Mus musculus [12] = test: The compound was tested in vivo for photosensitizing efficacy in DBA/2 Mice transplanted with SMT/F tumors and the activity is expressed as % response (21-25 days) 3 hours post injection at 5.0 mg/kg concentration; No response; assay type: functional, organism-based; set-up: dose 5 mg/kg; method in brief: as §1
Mus musculus [13] = test: The compound was tested in vivo for photosensitizing efficacy in DBA/2 Mice transplanted with SMT/F tumors and the activity is expressed as % response (26-30 days) 3 hours post injection at 1 mg/kg concentration; No response; assay type: functional, organism-based; set-up: dose 1 mg/kg; method in brief: as §1
Mus musculus [14] = test: The compound was tested in vivo for photosensitizing efficacy in DBA/2 Mice transplanted with SMT/F tumors and the activity is expressed as % response (26-30 days) 3 hours post injection at 2.5 mg/kg concentration; assay type: functional; method in brief: as §1
Mus musculus [15] = test: The compound was tested in vivo for photosensitizing efficacy in DBA/2 Mice transplanted with SMT/F tumors and the activity is expressed as % response (26-30 days) 3 hours post injection at 5.0 mg/kg concentration; No response; assay type: functional, organism-based; set-up: dose 5 mg/kg; method in brief: as §1
Mus musculus [16] = test: The compound was tested in vivo for photosensitizing efficacy in DBA/2 Mice transplanted with SMT/F tumors and the activity is expressed as % response (6-10 days) 3 hours post injection at 2.5 mg/kg concentration; assay type: functional; method in brief: as §1
Mus musculus [17] = test: The compound was tested in vivo for photosensitizing efficacy in DBA/2 Mice transplanted with SMT/F tumors and the activity is expressed as % response (6-10 days) 3 hours post injection at 5.0 mg/kg concentration; assay type: functional; method in brief: as §1
Albumin [18] = target: T1, Albumin (Homo sapiens, UniProt P02768); test: Binding affinity against Human serum albumin(Site I).
T1 sequence (P02768 whole entry): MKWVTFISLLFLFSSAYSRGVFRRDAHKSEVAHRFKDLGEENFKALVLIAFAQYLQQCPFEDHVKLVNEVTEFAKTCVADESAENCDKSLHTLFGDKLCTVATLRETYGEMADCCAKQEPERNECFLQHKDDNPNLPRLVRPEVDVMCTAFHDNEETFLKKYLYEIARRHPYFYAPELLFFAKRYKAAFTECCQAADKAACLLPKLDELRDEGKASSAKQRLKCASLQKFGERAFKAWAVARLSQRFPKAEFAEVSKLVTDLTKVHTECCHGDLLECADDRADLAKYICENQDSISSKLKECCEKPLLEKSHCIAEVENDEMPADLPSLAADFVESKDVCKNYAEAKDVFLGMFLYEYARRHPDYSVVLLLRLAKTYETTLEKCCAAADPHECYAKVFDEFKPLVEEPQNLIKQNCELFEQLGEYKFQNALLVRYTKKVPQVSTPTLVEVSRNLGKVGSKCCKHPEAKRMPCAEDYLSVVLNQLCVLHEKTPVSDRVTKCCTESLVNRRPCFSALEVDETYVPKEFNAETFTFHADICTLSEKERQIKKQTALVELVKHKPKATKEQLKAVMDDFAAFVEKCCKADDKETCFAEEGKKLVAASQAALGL
Method in brief: (§2)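 Fluorometric titration: HSA and sensitizer fixed at 1 × 10^-6 mol/L. Site probe varied 4 × 10^-7 to 2 × 10^-6 mol/L: DNSA for site I, read at 472 nm; DP for site II, read at 476 nm; excitation 340 nm. Incubated 4 °C, pH 7.0, 4 h, dark. Bound probe taken from standard curves of free probe (water) and HSA-bound probe (2.5 × 10^-5 mol/L HSA).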

Albumin [19] = target: T1, Albumin; test: Binding affinity against Human serum albumin(Site II).; method in brief: as §2
Mus musculus [20] = test: The compound was tested in vivo for photosensitizing efficacy in DBA/2 Mice transplanted with SMT/F tumors and the activity is expressed as % response (6-10 days) 3 hours post injection at 1 mg/kg concentration; No response; assay type: functional, organism-based; set-up: dose 1 mg/kg; method in brief: as §1

Binding constant (Albumin [18]): 500000 l M-1
Binding constant (Albumin [19]): 500000 l M-1
SMILES: CCc1c(C)c2[nH]c1cc1[nH]c(cc3nc4c(c5nc(c2C=O)[C@@H](C)[C@@H]5CCC(=O)OC)CCC4=C3C)C(=O)C1(C)CC (stereo not given in full)
Response (Mus musculus [1]): inactive
Response (Mus musculus [2]): 60%
Response (Mus musculus [3]): inactive
Response (Mus musculus [4]): 100%
Response (Mus musculus [5]): 100%
Response (Mus musculus [6]): inactive
Response (Mus musculus [7]): 80%
Response (Mus musculus [8]): 60%
Response (Mus musculus [9]): inactive
Response (Mus musculus [10]): 60%
Response (Mus musculus [11]): 0%
Response (Mus musculus [12]): inactive
Response (Mus musculus [13]): inactive
Response (Mus musculus [14]): 20%
Response (Mus musculus [15]): inactive
Response (Mus musculus [16]): 100%
Response (Mus musculus [17]): 60%
Response (Mus musculus [20]): inactive
